Converted amounts (≈) assume the structure as drawn.

One series has as its system Mammalian orthoreovirus 1. The experiment in a line: Antiviral activity against Reovirus 1 in Vero cells assessed as reduction of virus-induced cytopathogenicity. In kind it is functional.
Conditions: not given
In general terms: Cytopathic effects are the visible damage that an infection or toxin causes in cultured cells.
As for `Nc1ncnc2c1ncn2C[C@H](O)CO` [(S)-DHPA], the MIC came to 250 µM (≈ 52.3 µg/mL).

Turning to `O=c1[nH]c(=O)n([C@H]2C[C@H](O)[C@@H](CO)O2)cc1/C=C/Br` [BRIVUDINE], the MIC was above 250 µM.

For `NC(=O)c1ncn([C@@H]2O[C@H](CO)[C@@H](O)[C@H]2O)n1` [RIBAVIRIN], the MIC was 150 µM (≈ 36.6 µg/mL).

Another series deals with Sindbis virus. The series is described as follows: Antiviral activity against Sindbis virus in Vero cells assessed as reduction of virus-induced cytopathogenicity.
Conditions: not given
In kind it is functional.
With `Nc1ncnc2c1ncn2C[C@H](O)CO` [(S)-DHPA], the MIC was above 250 µM.

`O=c1[nH]c(=O)n([C@H]2C[C@H](O)[C@@H](CO)O2)cc1/C=C/Br` [BRIVUDINE]: the MIC was above 250 µM.

Take `NC(=O)c1ncn([C@@H]2O[C@H](CO)[C@@H](O)[C@H]2O)n1` [RIBAVIRIN]: the MIC was above 250 µM.

In another series the test system is Human alphaherpesvirus 3. The experiment in a line: Antiviral activity against thymidine kinase-positive VZV OKA in human HEL cells after 7 days. To be noted: Human alphaherpesvirus 3, OKA, 168 h. In kind it is functional, organism-based.
As for `O=c1[nH]c(=O)n([C@H]2C[C@H](O)[C@@H](CO)O2)cc1/C=C/Br` [BRIVUDINE], it took 0.014 µM to reach a half-maximal effect (EC50).

For the next series, the system named is Human betaherpesvirus 5. The experiment in a line: Antiviral activity against CMV AD169 in human HEL cells after 7 days. In kind it is functional, organism-based. To be noted: Human betaherpesvirus 5, AD169, HEL, 168 h. An outline of the steps:
(§1)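 Confluent HEL fibroblasts were infected at 100 PFU per well. After 2 h, residual virus was removed and cells were kept in MEM with serial compound concentrations for 7 days at 37 °C. Cytopathogenicity or plaques were scored microscopically after ethanol fixation and Giemsa staining.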
For `Nc1ccn(C[C@@H](CO)OCP(=O)(O)O)c(=O)n1` [CIDOFOVIR], a half-maximal effect (EC50) was put at 0.67 µM.

The test system of another series is Punta Toro virus. The series is described as follows: Antiviral activity against Punta Toro virus in Vero cells assessed as reduction of virus-induced cytopathogenicity. In kind it is functional.
Conditions: not given
As to `Nc1ncnc2c1ncn2C[C@H](O)CO` [(S)-DHPA], the MIC was above 250 µM.

Take `O=c1[nH]c(=O)n([C@H]2C[C@H](O)[C@@H](CO)O2)cc1/C=C/Br` [BRIVUDINE]: the MIC was above 250 µM.

With `NC(=O)c1ncn([C@@H]2O[C@H](CO)[C@@H](O)[C@H]2O)n1` [RIBAVIRIN], the MIC amounted to 250 µM (≈ 61.1 µg/mL).

For a further series, the system named is Human betaherpesvirus 5. The series is described as follows: Antiviral activity against CMV Davis in human HEL cells after 7 days. Conditions: Human betaherpesvirus 5, Davis, 168 h. In kind it is functional, organism-based. An outline of the steps:
as §1
With `Nc1ccn(C[C@@H](CO)OCP(=O)(O)O)c(=O)n1` [CIDOFOVIR], the EC50 is 0.67 µM.

As for `Nc1nc2c(ncn2COC(CO)CO)c(=O)[nH]1` [GANCICLOVIR], the EC50 worked out at 2.6 µM.

Another series has as its system Respiratory syncytial virus. The experiment in a line: Antiviral activity against RSV in HeLa cells assessed as reduction of virus-induced cytopathogenicity. Conditions: human respiratory syncytial virus. In kind it is functional.
As to `Nc1ncnc2c1ncn2C[C@H](O)CO` [(S)-DHPA], the MIC is above 250 µM.

`O=c1[nH]c(=O)n([C@H]2C[C@H](O)[C@@H](CO)O2)cc1/C=C/Br` [BRIVUDINE]: the MIC was above 250 µM.

For `NC(=O)c1ncn([C@@H]2O[C@H](CO)[C@@H](O)[C@H]2O)n1` [RIBAVIRIN], the MIC was 150 µM (≈ 36.6 µg/mL).

For a further series, the system named is Human respirovirus 3. The series is described as follows: Antiviral activity against Parainfluenza 3 virus in Vero cells assessed as reduction of virus-induced cytopathogenicity. In kind it is functional.
Conditions: not given
On to `Nc1ncnc2c1ncn2C[C@H](O)CO` [(S)-DHPA], for which the MIC was found to be 50 µM (≈ 10.5 µg/mL).

For `O=c1[nH]c(=O)n([C@H]2C[C@H](O)[C@@H](CO)O2)cc1/C=C/Br` [BRIVUDINE], the MIC was above 250 µM.

On to `NC(=O)c1ncn([C@@H]2O[C@H](CO)[C@@H](O)[C@H]2O)n1` [RIBAVIRIN], for which the MIC was 150 µM (≈ 36.6 µg/mL).

System in the next series: not listed separately
The series is described as follows: Cytotoxicity against human HEL cells assessed as reduction of cell growth. In kind it is cell-based.
Conditions: not given
In short, it runs like this:
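HEL cells were seeded at 5 × 10^3 cells/well and allowed to proliferate for 24 h. Medium with graded compound concentrations was then added, followed by 3 days at 37 °C. Cell number was counted with a Coulter counter.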
On to `Nc1nc2c(ncn2COCCO)c(=O)[nH]1` [ACYCLOVIR], for which the CC50 was 545 µM.

Turning to `O=c1[nH]c(=O)n([C@H]2C[C@H](O)[C@@H](CO)O2)cc1/C=C/Br` [BRIVUDINE], the half-maximal cytotoxic concentration (CC50) worked out at 270 µM.

Consider `Nc1ccn(C[C@@H](CO)OCP(=O)(O)O)c(=O)n1` [CIDOFOVIR], for which the cytotoxic concentration (CC50) is 133 µM.

For `Nc1nc2c(ncn2COC(CO)CO)c(=O)[nH]1` [GANCICLOVIR], the CC50 is 262 µM.

System in a further series: not listed separately
The experiment in a line: Cytotoxicity against human HEL cells assessed as alteration in cell morphology. In kind it is cell-based.
Conditions: not given
An outline of the steps: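 Confluent human embryonic lung (HEL) fibroblast cultures were exposed to a range of compound concentrations. Cells were examined microscopically for any detectable change in normal morphology. The minimum cytotoxic concentration (MCC) was the lowest concentration causing such a change.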
As to `CCCCCC(O)c1cc2cn(C/C=C3\OC(=O)C(OCc4ccccc4)=C3OCc3ccccc3)c(=O)nc2o1` (stereo unspecified), the MCC is at least 100 µM.

For the compound `C#CCCCc1cc2cn(C/C=C3\OC(=O)C(OCc4ccccc4)=C3OCc3ccccc3)c(=O)nc2o1`, the MCC is above 100 µM.

`CCCCC#Cc1cn(C/C=C2\OC(=O)C(OCc3ccccc3)=C2OCc2ccccc2)c(=O)[nH]c1=O`: the MCC is at least 100 µM.

Regarding `CCCCCc1ccc(C#Cc2cn(C/C=C3\OC(=O)C(OCc4ccccc4)=C3OCc3ccccc3)c(=O)[nH]c2=O)cc1`, the MCC is at least 4 µM.

`CCCCCC(O)C#Cc1cn(C/C=C2\OC(=O)C(OCc3ccccc3)=C2OCc2ccccc2)c(=O)[nH]c1=O` (stereo unspecified): the MCC is at least 100 µM.

As for `O=C1O/C(=C\Cn2cc(C#Cc3ccc(Br)cc3)c(=O)[nH]c2=O)C(OCc2ccccc2)=C1OCc1ccccc1`, the MCC was at least 4 µM.

For the compound `Cc1ccc(C#Cc2cn(C/C=C3\OC(=O)C(OCc4ccccc4)=C3OCc3ccccc3)c(=O)[nH]c2=O)cc1`, the MCC came out at 60 µM.

As to `CCCCCc1cc2cn(C/C=C3\OC(=O)C(OCc4ccccc4)=C3OCc3ccccc3)c(=O)nc2o1`, the MCC was found to be 100 µM.

As to `CCCCCc1ccc(-c2cc3cn(C/C=C4\OC(=O)C(OCc5ccccc5)=C4OCc4ccccc4)c(=O)nc3o2)cc1`, the MCC is at least 20 µM.

`CCCCCCCCC#Cc1cn(C/C=C2\OC(=O)C(OCc3ccccc3)=C2OCc2ccccc2)c(=O)[nH]c1=O`: the MCC worked out at 100 µM.

Regarding `C#CCCCC#Cc1cn(C/C=C2\OC(=O)C(OCc3ccccc3)=C2OCc2ccccc2)c(=O)[nH]c1=O`, the MCC was at least 20 µM.

`CCCCc1cc2cn(C/C=C3\OC(=O)C(OCc4ccccc4)=C3OCc3ccccc3)c(=O)nc2o1`: the MCC is 20 µM.

`CCCCc1ccc(C#Cc2cn(C/C=C3\OC(=O)C(OCc4ccccc4)=C3OCc3ccccc3)c(=O)[nH]c2=O)cc1`: the MCC stood at 60 µM.

In the case of `CCCCCCC#Cc1cn(C/C=C2\OC(=O)C(OCc3ccccc3)=C2OCc2ccccc2)c(=O)[nH]c1=O`, the MCC was 20 µM.

Take `O=C1O/C(=C\Cn2cc3cc(CCc4ccccc4)oc3nc2=O)C(OCc2ccccc2)=C1OCc1ccccc1`: the MCC turned out to be 100 µM.

On to `CCCCCCc1cc2cn(C/C=C3\OC(=O)C(OCc4ccccc4)=C3OCc3ccccc3)c(=O)nc2o1`, for which the MCC is 100 µM.

For `O=C1O/C(=C\Cn2cc3cc(-c4ccc(Br)cc4)oc3nc2=O)C(OCc2ccccc2)=C1OCc1ccccc1`, the MCC was at least 20 µM.

Consider `Cc1ccc(-c2cc3cn(C/C=C4\OC(=O)C(OCc5ccccc5)=C4OCc4ccccc4)c(=O)nc3o2)cc1`, for which the MCC worked out at 100 µM.

For `CCCCc1ccc(-c2cc3cn(C/C=C4\OC(=O)C(OCc5ccccc5)=C4OCc4ccccc4)c(=O)nc3o2)cc1`, the MCC is at least 20 µM.

For the compound `CCCCCCCCc1cc2cn(C/C=C3\OC(=O)C(OCc4ccccc4)=C3OCc3ccccc3)c(=O)nc2o1`, the MCC is 100 µM.

Consider `CCCCCC#Cc1cn(C/C=C2\OC(=O)C(OCc3ccccc3)=C2OCc2ccccc2)c(=O)[nH]c1=O`, for which the MCC stood at 20 µM.

Take `Nc1nc2c(ncn2COCCO)c(=O)[nH]1` [ACYCLOVIR]: the MCC was above 1780 µM.

With `O=c1[nH]c(=O)n([C@H]2C[C@H](O)[C@@H](CO)O2)cc1/C=C/Br` [BRIVUDINE], the MCC was at least 1200 µM.

Regarding `Nc1ccn(C[C@@H](CO)OCP(=O)(O)O)c(=O)n1` [CIDOFOVIR], the MCC is at least 1270 µM.

In the case of `Nc1nc2c(ncn2COC(CO)CO)c(=O)[nH]1` [GANCICLOVIR], the MCC was at least 1580 µM.

The test system of a further series is Coxsackievirus B4. The experiment in a line: Antiviral activity against Coxsackie virus B4 in Vero cells assessed as reduction of virus-induced cytopathogenicity. In kind it is functional. To be noted: Enterovirus B.
In the case of `Nc1ncnc2c1ncn2C[C@H](O)CO` [(S)-DHPA], the MIC was above 250 µM.

Take `O=c1[nH]c(=O)n([C@H]2C[C@H](O)[C@@H](CO)O2)cc1/C=C/Br` [BRIVUDINE]: the MIC was above 250 µM.

In the case of `NC(=O)c1ncn([C@@H]2O[C@H](CO)[C@@H](O)[C@H]2O)n1` [RIBAVIRIN], the MIC was above 250 µM.

A further series concerns Human alphaherpesvirus 2. The experiment in a line: Antiviral activity against HSV2 G in HEL cells assessed as reduction of virus-induced cytopathogenicity. In kind it is functional. To be noted: Human alphaherpesvirus 2, G.
`Nc1nc2c(ncn2COCCO)c(=O)[nH]1` [ACYCLOVIR]: the MIC amounted to 0.4 µM (≈ 0.0901 µg/mL).

In the case of `O=c1[nH]c(=O)n([C@H]2C[C@H](O)[C@@H](CO)O2)cc1/C=C/Br` [BRIVUDINE], the MIC came to 10 µM (≈ 3.33 µg/mL).

In the case of `Nc1nc2c(ncn2COC(CO)CO)c(=O)[nH]1` [GANCICLOVIR], the MIC is 0.0064 µM (≈ 0.00163 µg/mL).

In the case of `NC(=O)c1ncn([C@@H]2O[C@H](CO)[C@@H](O)[C@H]2O)n1` [RIBAVIRIN], the MIC came to 250 µM (≈ 61.1 µg/mL).

For another series, the system named is Human alphaherpesvirus 1. The experiment in a line: Antiviral activity against HSV1 KOS in HEL cells assessed as reduction of virus-induced cytopathogenicity. In kind it is functional. To be noted: Human alphaherpesvirus 1, KOS.
For `Nc1nc2c(ncn2COC(CO)CO)c(=O)[nH]1` [GANCICLOVIR], the MIC was determined as 0.032 µM (≈ 0.00817 µg/mL).

In the case of `NC(=O)c1ncn([C@@H]2O[C@H](CO)[C@@H](O)[C@H]2O)n1` [RIBAVIRIN], the MIC amounted to 250 µM (≈ 61.1 µg/mL).

The test system of the next series is Vesicular stomatitis virus. The series is described as follows: Antiviral activity against VSV in HeLa cells assessed as reduction of virus-induced cytopathogenicity.
Conditions: not given
In kind it is functional.
Take `Nc1ncnc2c1ncn2C[C@H](O)CO` [(S)-DHPA]: the MIC is above 250 µM.

As to `O=c1[nH]c(=O)n([C@H]2C[C@H](O)[C@@H](CO)O2)cc1/C=C/Br` [BRIVUDINE], the MIC is above 250 µM.

For the compound `NC(=O)c1ncn([C@@H]2O[C@H](CO)[C@@H](O)[C@H]2O)n1` [RIBAVIRIN], the MIC is above 250 µM.

The test system of the next series is Human alphaherpesvirus 3. The experiment in a line: Antiviral activity against thymidine kinase deficient VZV 07/1 in human HEL cells after 7 days. In kind it is functional, organism-based. To be noted: Human alphaherpesvirus 3, 07/1, HEL, 168 h.
The compound `O=c1[nH]c(=O)n([C@H]2C[C@H](O)[C@@H](CO)O2)cc1/C=C/Br` [BRIVUDINE] came in with a 50% effective concentration (EC50) of 168 µM.

The EC50 is the midpoint of the concentration-response curve. Lower therefore signals greater potency. As usually defined, the CC50 is the concentration at which the toxic effect on the cells reaches its halfway point.
